We go through 13 molecules from ChEMBL document CHEMBL3044819, “Structure-activity relationship in the interaction of substituted perinaphthenones with Mycosphaerella fijiensis” (J Agric Food Chem, 2009).

For the test, the system named is Pseudocercospora fijiensis. Briefly: Antifungal activity against Pseudocercospora fijiensis assessed as inhibition of mycelial growth under 12 hr photoperiod measured after 8 days. It counts as functional, organism-based. The gist of the method:
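Microtiter well assay; inoculum adjusted to 2 × 10⁵ mycelial fragments/mL. Plates kept in an incubation chamber 1 m from white fluorescent tubes on a 12 h photoperiod. Mycelial growth was measured after 8 days, which is the logarithmic growth phase. IC₅₀ values were calculated from growth inhibition, with statistical analysis per Lazzaro et al. Benomyl and propiconazole were tested as reference fungicides.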

Calls of active or inactive are those of the source. The rule behind the calls is not given here.

Take `O=C1C(O)=Cc2cccc3cccc1c23`: the “growth inhibition (GI)” value was “inactive”.
With `O=C1C=C(O)c2cccc3cccc1c23`, the “growth inhibition (GI)” value is “inactive”.
For `O=C1C(Cl)=Cc2cccc3cccc1c23`, the “growth inhibition (GI)” value is “Active”.
Regarding `O=C1C=Cc2ccc(O)c3cccc1c23`, the “growth inhibition (GI)” value is “inactive”.
As for `COC1=CC(=O)c2cccc3cccc1c23`, the “growth inhibition (GI)” value was “inactive”.
Next, `COC1=Cc2cccc3cccc(c23)C1=O`: “inactive”; `O=C1C([N+](=O)[O-])=Cc2cccc3cccc1c23`: “Active”; `COc1ccc2cccc3c2c1C=C([N+](=O)[O-])C3=O`: “Active”.
As to `COc1ccc2c3c(cccc13)C(=O)C=C2`, the “growth inhibition (GI)” value is “inactive”.
Next, `O=C1C=Cc2c(O)ccc3cccc1c23`: “inactive”; `O=C1C=Cc2cccc3cccc1c23`: “Active”.
Next, `COc1ccc2cccc3c2c1C=CC3=O`: “inactive”.
As for `O=C1C(Br)=Cc2cccc3cccc1c23`, the “growth inhibition (GI)” value is “Active”.
